Drawing on the array DNA melting data of Ke et al. (doi:10.1101/2024.01.08.574731), this text covers folding enthalpy and Tm for 37 sequences.

A short description of data set [1]: folding enthalpy; higher = less favourable; fluorescence melt of hairpins on a sequencing array, two-state fit. The following applies: sodium 0.088 M. The method in brief: (§1)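 Two-state fits, bootstrapped, provided melting temperature and folding enthalpy from Cy3 fluorescence normalised to pre-quench Cy3 and to control constructs. Library hairpins with annealed Cy3 and quencher oligos were imaged on a sequenced MiSeq flow cell in 50 mM Na-HEPES pH 8.0, 25 mM NaCl, at 2.5 °C intervals up to 60 °C. Four replicates were combined with inverse-variance weighting. A 9.35 °C upward shift was applied to fitted temperatures to match UV melts.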

Data set [2] in a line: melting temperature; fluorescence melt of hairpins on a sequencing array, two-state fit, raised by 9.35 °C to match UV melts. The following applies: sodium 0.088 M. The method in brief: as §1

In the case of GTGATTGAAAAATCAC ((((((....)))))), in data set [1], the folding enthalpy is -123 kJ/mol. Moreover, the Tm in data set [2] was found to be 51.7 °C.

For GTGCAAACGAAAGTTCAC (((..(((....)))))), in data set [1], the folding enthalpy was -32.6 kJ/mol. Besides, the Tm in data set [2] stood at 33.2 °C.

With GTGCAACCGAAAGGTCAC (((..(((....)))))), in data set [1], the folding enthalpy was -69.5 kJ/mol. Besides, in data set [2], the Tm is 40.1 °C.

With GTGCAACGAAAGTTCCAC (((.(((....))).))), the folding enthalpy in data set [1] is -43.1 kJ/mol. In addition, the Tm in data set [2] was 38.1 °C.

With GTGCAAGGAAACCTGCAC (((((.(....).))))), the folding enthalpy in data set [1] is -150 kJ/mol. Moreover, the Tm in data set [2] was found to be 51.4 °C.

Take GTGCAAGGAAACTTACAC (((.(((....))).))): the folding enthalpy in data set [1] was -90 kJ/mol. For the same sequence, in data set [2], the Tm was found to be 34.8 °C.

Turning to GTGCAAGGAAACTTGCAC (((((((....))))))), the folding enthalpy in data set [1] was -133 kJ/mol. Besides, the Tm in data set [2] was 65.8 °C.

In the case of GTGCAAGGAAACTTGTAC ((.((((....)))).)), the folding enthalpy in data set [1] was -136 kJ/mol. In addition, the Tm in data set [2] was determined as 45 °C.

With GTGCAATCGAAAGATCAC (((..(((....)))))), in data set [1], the folding enthalpy was -58.6 kJ/mol. The Tm in data set [2] amounted to 30 °C.

Consider GTGCACACGAAAGTGCAC (((..(((....)))))), for which, in data set [1], the folding enthalpy is -129 kJ/mol. The Tm in data set [2] is 60 °C.

As to GTGCACCCGAAAGGGCAC (((..(((....)))))), in data set [1], the folding enthalpy was -99.8 kJ/mol. In data set [2], the Tm was found to be 52.1 °C.

GTGCACGAAAGTGCCAC ((((((....))).))): the folding enthalpy in data set [1] was -34.1 kJ/mol. The Tm in data set [2] came out at 54.5 °C.

Consider GTGCACGAAAGTGGGCAC ((((((....)))..))), for which, in data set [1], the folding enthalpy is -94.5 kJ/mol. For the same sequence, the Tm in data set [2] was found to be 52.6 °C.

On to GTGCACGAAAGTGGTCAC ((((((....)))..))), for which, in data set [1], the folding enthalpy was -66.7 kJ/mol. Further, the Tm in data set [2] was 40.2 °C.

With GTGCACGGAAACATGCAC (((((.(....).))))), in data set [1], the folding enthalpy is -145 kJ/mol. In addition, the Tm in data set [2] came out at 47.9 °C.

Take GTGCACGGAAACGTGTGC (..((((....))))..): in data set [1], the folding enthalpy was -116 kJ/mol. Also, the Tm in data set [2] is 50.2 °C.

For GTGCAGGAAACTGCAC ((((((....)))))), the folding enthalpy in data set [1] is -150 kJ/mol. Besides, in data set [2], the Tm came out at 68.2 °C.

As for GTGCAGGCGAAAGCCCAC (((..(((....)))))), the folding enthalpy in data set [1] is -45 kJ/mol. Besides, the Tm in data set [2] is 48.9 °C.

Turning to GTGCAGGGAAACCTGTAC ((.((((....)))).)), the folding enthalpy in data set [1] was -151 kJ/mol. In data set [2], the Tm was found to be 49.6 °C.

For GTGCAGGGAAACTTGCAC (((((.(....).))))), the folding enthalpy in data set [1] was -170 kJ/mol. Moreover, in data set [2], the Tm is 52.5 °C.

As to GTGCATCGAAAGATTCAC (((.(((....))).))), in data set [1], the folding enthalpy is -126 kJ/mol. Besides, the Tm in data set [2] stood at 43.4 °C.

Turning to GTGCATGCGAAAGCACAC (((..(((....)))))), the folding enthalpy in data set [1] was -50.8 kJ/mol. Further, in data set [2], the Tm came to 46.3 °C.

In the case of GTGCATGGAAACATGCGC (.(((((....))))).), the folding enthalpy in data set [1] is -89.9 kJ/mol. Also, the Tm in data set [2] came to 56.9 °C.

Regarding GTGCATGGAAACATGTAC ((.((((....)))).)), the folding enthalpy in data set [1] was -133 kJ/mol. Besides, the Tm in data set [2] amounted to 48.7 °C.

Take GTGCATGGAAACGTGTAC ((.((.(....).)).)): the folding enthalpy in data set [1] is -73.5 kJ/mol. Further, in data set [2], the Tm is 38.6 °C.

As for GTGCCACCGAAAGGTCAC (((..(((....)))))), the folding enthalpy in data set [1] was -39.7 kJ/mol. Moreover, in data set [2], the Tm is 50.5 °C.

GTGCCAGGAAACTGGCGC (.(((((....))))).): the folding enthalpy in data set [1] is -95.4 kJ/mol. For the same sequence, the Tm in data set [2] came to 62 °C.

With GTGCCAGGAAACTGGTAC ((.((((....)))).)), the folding enthalpy in data set [1] was -125 kJ/mol. Also, the Tm in data set [2] is 53.8 °C.

Regarding GTGCCCGGAAACGAGCAC ((((.((....)).)))), in data set [1], the folding enthalpy is -172 kJ/mol. Also, the Tm in data set [2] came out at 52.8 °C.

With GTGCCCGGAAACGGACAC (((.(((....))).))), the folding enthalpy in data set [1] was -210 kJ/mol. Moreover, in data set [2], the Tm was determined as 53.8 °C.

As to GTGCCGCGAAAGCGACAC (((.(((....))).))), the folding enthalpy in data set [1] was -144 kJ/mol. For the same sequence, the Tm in data set [2] is 65.7 °C.

As for GTGCCGCGAAAGCGCAC (((.(((....)))))), the folding enthalpy in data set [1] is -88.3 kJ/mol. Further, the Tm in data set [2] is 69 °C.

For the sequence GTGCCTGGAAACAAGCAC ((((.((....)).)))), the folding enthalpy in data set [1] was -103 kJ/mol. Further, the Tm in data set [2] amounted to 42.7 °C.

For the sequence GTGCCTGGAAACAGGCGC (.(((((....))))).), the folding enthalpy in data set [1] is -85.1 kJ/mol. In data set [2], the Tm turned out to be 65 °C.

As to GTGCGACGAAAGTCCCAC (((.(((....))).))), the folding enthalpy in data set [1] is -129 kJ/mol. Besides, in data set [2], the Tm turned out to be 47.4 °C.

As for GTGCGACGAAAGTCTCAC (((.(((....))).))), the folding enthalpy in data set [1] is -172 kJ/mol. For the same sequence, the Tm in data set [2] was 50.5 °C.

Consider GTGCGAGGAAACTCACAC (((.(((....))).))), for which the folding enthalpy in data set [1] is -143 kJ/mol. For the same sequence, in data set [2], the Tm came out at 45.8 °C.
